Among the data in ChEMBL document CHEMBL1137436, “Development of Tyrocidine A analogues with improved antibacterial activity” (2007) are MIC values, retold here.

The subject of test [1] is Bacillus subtilis. The test can be described thus: Antibacterial activity against Bacillus subtilis MRL 18734 in presence of 25 mg/L calcium by microdilution method. In kind it is functional. The method in brief:
(§1)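 CLSI broth microdilution MIC. Compounds dissolved in cation-adjusted Mueller-Hinton broth (CAMHB), or in a little DMSO then broth. Overnight cultures suspended in saline to 0.5 McFarland, diluted 1:100 in CAMHB, added to wells of diluted compound. Drug-free wells quantitatively subcultured to confirm actual colony counts. Calcium at 25 or 50 mg/L.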

Test [2] concerns Enterococcus faecalis. The test can be described thus: Antibacterial activity against Enterococcus faecalis ATCC 29212 in presence of 25 mg/L calcium by microdilution method. In kind it is functional. The method in brief: (§2)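 CLSI broth microdilution in cation-adjusted Mueller-Hinton broth (CAMHB); compounds dissolved in CAMHB or a little DMSO then broth. Overnight cultures suspended in saline to 0.5 McFarland, diluted 1:100 in CAMHB and added to wells of diluted compound. Drug-free wells subcultured quantitatively for actual colony counts. Calcium at 25 or 50 mg/L as the line states.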
On the technique in general: Dilution methods test growth across graded concentrations, often in twofold steps.

Test [3] deals with Bacillus cereus. Nature of the test: Antibacterial activity against Bacillus cereus MRL 18731 in presence of 25 mg/L calcium by microdilution method. In kind it is functional. Put shortly: as §1
Test [4] has as its system Escherichia coli. Nature of the test: Antibacterial activity against Escherichia coli ATCC 25922 in presence of 25 mg/L calcium by microdilution method. The test is classed as functional. The method in brief:
as §1

For test [5], the system named is Staphylococcus aureus. Nature of the test: Antibacterial activity against methicillin-resistant Staphylococcus aureus ATCC 33592 in presence of 25 mg/L calcium by microdilution method. In kind it is functional. Put shortly: as §2
Test [6] concerns Enterococcus faecalis. The test can be described thus: Antibacterial activity against vancomycin-resistant Enterococcus faecalis MRL 17001 in presence of 25 mg/L calcium by microdilution method. In kind it is functional. Put shortly: as §2
The subject of test [7] is Staphylococcus aureus. The test can be described thus: Antibacterial activity against methicillin-susceptible Staphylococcus aureus ATCC 29213 in presence of 25 mg/L calcium by microdilution method. In kind it is functional. The method in brief: as §2
Test [8] concerns Staphylococcus epidermidis. Nature of the test: Antibacterial activity against methicillin-resistant Staphylococcus epidermidis MRL 19010 in presence of 25 mg/L calcium by microdilution method. The test is classed as functional. Put shortly: as §2
Test [9] deals with Staphylococcus aureus. Nature of the test: microbe, parasite or virus in culture. Conditions: ATCC 29213.
Test [10] deals with Enterococcus faecalis. The test can be described thus: Antibacterial activity against Enterococcus faecalis ATCC 29212 in presence of 50 mg/L calcium by microdilution method. In kind it is functional. Put shortly:
as §2

In test [11] the test system is Bacillus subtilis. Nature of the test: Antibacterial activity against Bacillus subtilis MRL 18734 in presence of 50 mg/L calcium by microdilution method. In kind it is functional. Put shortly:
(§3)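 CLSI broth microdilution. Compounds dissolved in cation-adjusted Mueller-Hinton broth (CAMHB), or in a small amount of DMSO followed by broth. Overnight cultures suspended in saline to 0.5 McFarland, diluted 1:100 in CAMHB and added to wells of diluted compound. Drug-free wells subcultured quantitatively to give actual colony counts. Calcium tested at 50 mg/L, alongside the standard 25 mg/L.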

Test [12] concerns Staphylococcus aureus. The test can be described thus: microbe, parasite or virus in culture. The conditions noted are these: ATCC 33592.
For test [13], the system named is Staphylococcus epidermidis. Nature of the test: Antibacterial activity against methicillin-resistant Staphylococcus epidermidis MRL 19010 in presence of 50 mg/L calcium by microdilution method. The test is classed as functional. The method in brief:
as §2

In test [14] the test system is Enterococcus faecalis. Nature of the test: Antibacterial activity against vancomycin-resistant Enterococcus faecalis MRL 17001 in presence of 50 mg/L calcium by microdilution method. The test is classed as functional. Put shortly: as §2
In test [15] the test system is Bacillus cereus. The test can be described thus: Antibacterial activity against Bacillus cereus MRL 18731 in presence of 50 mg/L calcium by microdilution method. The test is classed as functional. The method in brief:
as §3

Test [16] concerns Escherichia coli. Nature of the test: Antibacterial activity against Escherichia coli ATCC 25922 in presence of 50 mg/L calcium by microdilution method. The test is classed as functional. Put shortly:
as §1

Converted amounts (≈) assume the structure as drawn. Where a SMILES comes first, the peptide text is derived from it. [ ]: non-standard residue; d: D form. Orn = NCCC[C@H](N)C(=O)O A value given as a limit tells only on which side of the number the result lay.

For the compound `CC(C)C[C@@H]1NC(=O)[C@H](CCCN)NC(=O)[C@H](C(C)C)NC(=O)[C@H](Cc2ccc(O)cc2)NC(=O)[C@H](CCCCN)NC(=O)[C@H](CC(N)=O)NC(=O)[C@@H](CCCCN)NC(=O)[C@H](Cc2ccccc2)NC(=O)[C@@H]2CCCN2C(=O)[C@@H](Cc2ccccc2)NC1=O`, the MIC came to 2 µg/mL in the test with Bacillus subtilis [1]; 32 µg/mL with Enterococcus faecalis [2]; 16 µg/mL with Bacillus cereus [3]; 32 µg/mL in the test with Escherichia coli [4]; 16 µg/mL with Staphylococcus aureus [5]; 8 µg/mL in the test on Enterococcus faecalis [6]. Also, the MIC in the test on Staphylococcus aureus [7] came to 16 µg/mL; in test [8] it was 4 µg/mL.

Take `CC(C)C[C@@H]1NC(=O)[C@H](CCCN)NC(=O)[C@H](C(C)C)NC(=O)[C@H](Cc2ccc(O)cc2)NC(=O)[C@H](CCCCN)NC(=O)[C@H](CC(N)=O)NC(=O)[C@@H](Cc2ccccc2)NC(=O)[C@H](Cc2c(F)c(F)c(F)c(F)c2F)NC(=O)[C@@H]2CCCN2C(=O)[C@@H](Cc2ccccc2)NC1=O`: the MIC was 8 µg/mL with Bacillus subtilis [1]; 4 µg/mL in the test on Enterococcus faecalis [2]; 8 µg/mL with Bacillus cereus [3]; above 256 µg/mL with Escherichia coli [4]; 8 µg/mL with Staphylococcus aureus [5]; 4 µg/mL in the test on Enterococcus faecalis [6]. Besides, the results for the MIC (with Staphylococcus aureus [7]; in test [8]) were 16 µg/mL and 4 µg/mL, respectively.

Regarding `CC(C)C[C@@H]1NC(=O)[C@H](CCCN)NC(=O)[C@H](C(C)C)NC(=O)[C@H](Cc2ccc(O)cc2)NC(=O)[C@H](CCC(N)=O)NC(=O)[C@H](CC(N)=O)NC(=O)[C@@H](CCCCN)NC(=O)[C@H](Cc2ccccc2)NC(=O)[C@@H]2CCCN2C(=O)[C@@H](Cc2ccccc2)NC1=O`, the MIC was 16 µg/mL in the test with Bacillus subtilis [1]; 64 µg/mL in the test with Enterococcus faecalis [2]; 64 µg/mL in the test on Bacillus cereus [3]; 128 µg/mL with Escherichia coli [4]; 64 µg/mL in the test on Staphylococcus aureus [5]; 32 µg/mL in the test on Enterococcus faecalis [6]. The MIC (in the test with Staphylococcus aureus [7]; in [8]) was 32 µg/mL each time.

In the case of `CC(C)C[C@@H]1NC(=O)[C@H](CCCN)NC(=O)[C@H](C(C)C)NC(=O)[C@H](Cc2ccc(O)cc2)NC(=O)[C@H](CCCCN)NC(=O)[C@H](CC(N)=O)NC(=O)[C@@H](CCCCN)NC(=O)[C@H](Cc2c(F)c(F)c(F)c(F)c2F)NC(=O)[C@@H]2CCCN2C(=O)[C@@H](Cc2ccccc2)NC1=O`, the MIC in the test with Bacillus subtilis [1] is 2 µg/mL; in the test on Enterococcus faecalis [2], 16 µg/mL; with Bacillus cereus [3], 4 µg/mL; with Escherichia coli [4] it was 32 µg/mL; in the test with Staphylococcus aureus [5], 8 µg/mL; in the test on Enterococcus faecalis [6] it was 4 µg/mL. For the same compound, the MIC with Staphylococcus aureus [7] came out at 8 µg/mL; in test [8], 4 µg/mL.

For the compound `CC(C)C[C@@H]1NC(=O)[C@H](CCCN)NC(=O)[C@H](C(C)C)NC(=O)[C@H](Cc2ccc(O)cc2)NC(=O)[C@H](CCC(N)=O)NC(=O)[C@H](CC(N)=O)NC(=O)[C@@H](Cc2ccccc2)NC(=O)[C@H](Cc2c(F)c(F)c(F)c(F)c2F)NC(=O)[C@@H]2CCCN2C(=O)[C@@H](Cc2ccccc2)NC1=O`, the MIC with Bacillus subtilis [1] is 4 µg/mL; in the test on Enterococcus faecalis [2] it was 4 µg/mL; in the test on Bacillus cereus [3], 4 µg/mL; with Escherichia coli [4] it was above 256 µg/mL; in the test with Staphylococcus aureus [5], 16 µg/mL; in the test with Enterococcus faecalis [6], 8 µg/mL. Further, the MIC (in the test on Staphylococcus aureus [7]; in test [8]) was 8 µg/mL in each case.

For `CC(C)C[C@@H]1NC(=O)[C@H](CCCN)NC(=O)[C@H](C(C)C)NC(=O)[C@H](Cc2c(F)c(F)c(F)c(F)c2F)NC(=O)[C@H](CCC(N)=O)NC(=O)[C@H](CC(N)=O)NC(=O)[C@@H](Cc2ccccc2)NC(=O)[C@H](Cc2ccccc2)NC(=O)[C@@H]2CCCN2C(=O)[C@@H](Cc2ccccc2)NC1=O`, the MIC with Bacillus subtilis [1] was 8 µg/mL; with Enterococcus faecalis [2] it was 2 µg/mL; in the test with Bacillus cereus [3] it was 8 µg/mL; with Escherichia coli [4], above 256 µg/mL; in the test with Staphylococcus aureus [5] it was 16 µg/mL; in the test with Enterococcus faecalis [6], 2 µg/mL. Also, the MIC is 16 µg/mL with Staphylococcus aureus [7] and 2 µg/mL in test [8].

With `CC(C)C[C@@H]1NC(=O)[C@H](CCCN)NC(=O)[C@H](C(C)C)NC(=O)[C@H](Cc2c(F)c(F)c(F)c(F)c2F)NC(=O)[C@H](CCC(N)=O)NC(=O)[C@H](CC(N)=O)NC(=O)[C@@H](Cc2ccccc2)NC(=O)[C@H](Cc2c(F)c(F)c(F)c(F)c2F)NC(=O)[C@@H]2CCCN2C(=O)[C@@H](Cc2ccccc2)NC1=O`, the MIC was 128 µg/mL with Bacillus subtilis [1]; 32 µg/mL with Enterococcus faecalis [2]; 256 µg/mL in the test on Bacillus cereus [3]; above 256 µg/mL in the test with Escherichia coli [4]; above 256 µg/mL in the test with Staphylococcus aureus [5]; 32 µg/mL with Enterococcus faecalis [6]. Moreover, the values for the MIC (with Staphylococcus aureus [7]; in [8]) were above 256 µg/mL and 256 µg/mL, respectively.

As to `CCCCCCCCCC(=O)N[C@@H](Cc1c[nH]c2ccccc12)C(=O)N[C@H](CC(N)=O)C(=O)N[C@@H](CC(=O)O)C(=O)N[C@@H]1C(=O)NCC(=O)N[C@@H](CCCN)C(=O)N[C@@H](CC(=O)O)C(=O)N[C@H](C)C(=O)N[C@@H](CC(=O)O)C(=O)NCC(=O)N[C@H](CO)C(=O)N[C@@H]([C@H](C)CC(=O)O)C(=O)N[C@@H](CC(=O)c2ccccc2N)C(=O)O[C@@H]1C`, the MIC in the test on Staphylococcus aureus [9] came out at 0.25 µg/mL (≈ 0.154 µM); with Enterococcus faecalis [10], 1 µg/mL; in the test on Bacillus subtilis [1], 1 µg/mL; in the test with Enterococcus faecalis [2], 1 µg/mL; in the test on Bacillus cereus [3] it was 0.5 µg/mL; with Bacillus subtilis [11], 0.25 µg/mL. For the same compound, the MIC against Staphylococcus aureus [12] is 0.25 µg/mL (≈ 0.154 µM); with Escherichia coli [4], above 128 µg/mL; in the test with Staphylococcus aureus [5] it was 1 µg/mL; in test [13] it was 0.5 µg/mL; in the test with Enterococcus faecalis [6] it was 2 µg/mL; with Staphylococcus aureus [7] it was 1 µg/mL. In addition, the MIC in the test on Enterococcus faecalis [14] was 1 µg/mL; in [8], 1 µg/mL; with Bacillus cereus [15], 0.25 µg/mL; in the test on Escherichia coli [16], above 128 µg/mL.

For `CC(C)C[C@@H]1NC(=O)[C@H](CCCN)NC(=O)[C@H](C(C)C)NC(=O)[C@H](Cc2ccc(O)cc2)NC(=O)[C@H](CCCCN)NC(=O)[C@H](CC(N)=O)NC(=O)[C@@H](Cc2ccccc2)NC(=O)[C@H](Cc2ccccc2)NC(=O)[C@@H]2CCCN2C(=O)[C@@H](Cc2ccccc2)NC1=O` (cyclo(F[dF]NKYV[Orn]L[dF]P)), the MIC in the test with Bacillus subtilis [1] came to 2 µg/mL; with Enterococcus faecalis [2] it was 2 µg/mL; in the test with Bacillus cereus [3] it was 2 µg/mL; in the test with Escherichia coli [4], 128 µg/mL; in the test with Staphylococcus aureus [5], 4 µg/mL; in the test on Enterococcus faecalis [6], 2 µg/mL. Moreover, the figures for the MIC (with Staphylococcus aureus [7]; in test [8]) were 4 µg/mL and 2 µg/mL, respectively.

As to `CC(C)C[C@@H]1NC(=O)[C@H](CCCN)NC(=O)[C@H](C(C)C)NC(=O)[C@H](Cc2ccc(O)cc2)NC(=O)[C@H](CCC(N)=O)NC(=O)[C@H](CC(N)=O)NC(=O)[C@@H](Cc2ccccc2)NC(=O)[C@H](Cc2ccccc2)NC(=O)[C@@H]2CCCN2C(=O)[C@@H](Cc2ccccc2)NC1=O` [TYROCIDINE A] (cyclo(F[dF]NQYV[Orn]L[dF]P)), the MIC in the test on Bacillus subtilis [1] is 16 µg/mL; in the test with Enterococcus faecalis [2], 16 µg/mL; in the test on Bacillus cereus [3], 16 µg/mL; with Escherichia coli [4], above 128 µg/mL; with Staphylococcus aureus [5], 32 µg/mL; with Enterococcus faecalis [6], 16 µg/mL. In addition, the figures for the MIC (in the test on Staphylococcus aureus [7]; in [8]) were 32 µg/mL and 16 µg/mL, respectively.
